Here are results for twelve molecules from ChEMBL document CHEMBL1142527, “Tricyclic [1,2,4]triazine 1,4-dioxides as hypoxia selective cytotoxins” (J Med Chem, 2008).

Series [1] relates to HT-29. Briefly: Hypoxic cytotoxicity ratio, ratio of aerobic IC50 to anoxic IC50 for human HT-29 cells. Type of series: functional.
In series [2] the test system is HT-29. Briefly: Metabolic stability in human HT-29 multicellular layer assessed as apparent first-order rate constant under anoxic condition. Type of series: ADME, cell-based. Summed up:
(§1)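 Stirred single-cell suspensions of anoxic HT29 cells are exposed for 3 h at a drug concentration giving roughly one log kill by 1 h. Clonogenic survival is followed, and extracellular drug is monitored by HPLC. Concentration-time data are fitted for the apparent first-order metabolic rate constant k_met, scaled to MCL cell density. CT₁₀ and M₁₀ (drug metabolized at 10% survival) are interpolated from the fitted PK/PD model.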

Series [3] relates to HT-29. Briefly: Cytotoxicity against human HT-29 cells after 4 hrs under strict hypoxic condition. Type of series: functional, cell-based.
Series [4] deals with HT-29. In words: Drug metabolism in human HT-29 cells assessed as amount of drug metabolized for one log of cell kill at their CT10 concentration for 1 hr. The conditions noted are these: ht-29, 1 h. The series is classed as ADME, cell-based. Summed up: as §1
Series [5] relates to SiHa. In words: Cytotoxicity against human SiHa cells after 4 hrs under strict hypoxic condition. The series is classed as functional, cell-based.
The subject of series [6] is SiHa. Briefly: Hypoxic cytotoxicity ratio, ratio of aerobic IC50 to anoxic IC50 for human SiHa cells. Type of series: functional.
The test system of series [7] is HT-29. Briefly: Drug diffusion coefficient in human HT-29 multicellular layer under 95% oxygen by liquid scintillation counting. Type of series: ADME, cell-based. Summed up: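 Tissue diffusion coefficient D measured in HT29 multicellular layers held under 95% O₂ to suppress bioreductive metabolism. Reported as ×10⁻⁷ cm²s⁻¹.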
Series [8] has as its system HT-29. In words: Cytotoxicity against human HT-29 cells assessed as AUC-time curve providing 10% surviving fraction by clonogenic assay. The series is classed as functional.
Series [9] can be described thus: Solubility at 22 degC in culture medium in presence of 5% fetal calf serum. To be noted: culture medium with 5% fetal calf serum; read-out: solubility. Type of series: physicochemical. Summed up:
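Solubility of the HCl salts is determined in culture medium containing 5% fetal calf serum at 22 °C.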

Some results are limits rather than exact numbers.

For the molecule `CN(C)CCNc1n[n+]([O-])c2c3c(ccc2[n+]1[O-])CCC3`, the “Ratio IC50” value is 67 in series [1] and 99 in [6]. Moreover, the Activity stood at 0.74 min⁻¹ in [2], 2219 µM in series [4] and 26.3 µM·h in [8]. Moreover, the IC50 (commonly the point on the concentration scale where inhibition reaches its midpoint) in [3] (Homo sapiens, HT-29, 4 h) was determined as 3 µM; in series [5] (Homo sapiens, SiHa, 4 h) it was 1.6 µM. The same molecule yielded a D in [7] of 8.4e-07 cm²/s. Besides, the solubility (in general, the concentration that dissolves in the medium under given conditions) in [9] is above 54 mM.

For `COc1ccc2c(c1)[n+]([O-])c(NCCN(C)C)n[n+]2[O-]`, the “Ratio IC50” value in series [1] came to 89. Besides, the results for the Activity in series [2], in [4] and in [8] were 0.54 min⁻¹, 1635 µM and 26.1 µM·h, respectively. In series [7], the D was 2.3e-07 cm²/s.

Turning to `Nc1n[n+]([O-])c2ccccc2[n+]1[O-]` [TIRAPAZAMINE], the Activity in series [4] came out at 1698 µM; in series [8], 24.3 µM·h. This molecule also gave a D in [7] of 4.04e-07 cm²/s.

As to `CN(C)CCNc1n[n+]([O-])c2cc3c(cc2[n+]1[O-])CCC3`, the “Ratio IC50” value is on record as 152 in series [1] and 111 in series [6]. The Activity was 0.44 min⁻¹ in series [2], 815 µM in [4] and 16 µM·h in series [8]. Moreover, the IC50 in series [3] (Homo sapiens, HT-29, 4 h) turned out to be 2.3 µM; in series [5] (Homo sapiens, SiHa, 4 h), 0.7 µM. This molecule also came in with a D in series [7] of 5.9e-07 cm²/s. Besides, in series [9], the solubility is above 51 mM.

For `CN(C)CCNc1n[n+]([O-])c2cc3c(cc2[n+]1[O-])CCO3`, the “Ratio IC50” value is 23 in series [1] and 87 in series [6]. For the same molecule, the results for the Activity in series [2], in [4] (1 h) and in series [8] were 3.15 min⁻¹, 6732 µM and 18.6 µM·h, respectively. Besides, the results for the concentration for half-maximal inhibition (IC50) in series [3] (ht-29) and in [5] (siha) were 2.4 µM and 0.3 µM, respectively. In [7], this molecule gave a D of 4.3e-07 cm²/s. In addition, in series [9], the solubility was above 48 mM.

Take `CN(C)CCNc1n[n+]([O-])c2c3c(ccc2[n+]1[O-])OCCC3`: the entries for the “Ratio IC50” value in [1] and in series [6] were 14 and 66, respectively. The figures for the Activity in [2], in [4] and in series [8] were 0.59 min⁻¹, 3124 µM and 46.1 µM·h, respectively. The 50% inhibitory concentration (IC50) in [3] (Homo sapiens, HT-29, 4 h) was found to be 4.1 µM; in [5] (Homo sapiens, SiHa, 4 h) it was 0.7 µM. Besides, the solubility in series [9] worked out at 47 mM.

With `[O-][n+]1nc(NCCN2CCCCC2)[n+]([O-])c2cc3c(cc21)CCC3`, the results for the “Ratio IC50” value in series [1] and in [6] were 49 and 143, respectively. The Activity in series [2] came out at 1.25 min⁻¹; in series [4] it was 2444 µM; in series [8] it was 15.6 µM·h. In addition, the IC50 in [3] (Homo sapiens, HT-29, 4 h) is 5.8 µM; in series [5] (Homo sapiens, SiHa, 4 h), 1.3 µM. Besides, in series [7], the D amounted to 1.19e-06 cm²/s. For the same molecule, the solubility in series [9] worked out at 1.9 mM.

In the case of `[O-][n+]1nc(NCCCN2CCOCC2)[n+]([O-])c2cc3c(cc21)CCCC3`, the results for the “Ratio IC50” value in series [1] and in series [6] were 25 and 54, respectively. In addition, the figures for the Activity in series [2], in series [4] and in series [8] were 0.69 min⁻¹, 3294 µM and 41.6 µM·h, respectively. The IC50 was determined as 6.3 µM in series [3] (Homo sapiens, HT-29, 4 h) and 2.6 µM in [5] (Homo sapiens, SiHa, 4 h). Besides, in [9], the solubility came to 49 mM.

As for `CC1Cc2cc3c(cc2C1)[n+]([O-])c(NCCN(C)C)n[n+]3[O-]` (stereo not drawn), the “Ratio IC50” value in series [1] is given as 54; in [6], 97. The Activity in series [2] was 1.49 min⁻¹; in [4], 3057 µM; in series [8], 23 µM·h. In addition, the half-maximal inhibitory concentration (IC50) in [3] (Homo sapiens, HT-29, 4 h) worked out at 3.5 µM; in series [5] (Homo sapiens, SiHa, 4 h), 1.4 µM. Also, the solubility in [9] is above 49 mM.

On to `CC1Cc2cc3c(cc2C1)[n+]([O-])c(NCCCN1CCOCC1)n[n+]3[O-]` (stereo not drawn), for which the “Ratio IC50” value in series [1] is recorded as 25; in series [6], 50. In addition, the Activity in series [2] was determined as 0.13 min⁻¹; in series [4], 1903 µM; in series [8], 122.9 µM·h. Besides, the IC50 in series [3] (Homo sapiens, HT-29, 4 h) is 19 µM; in [5] (Homo sapiens, SiHa, 4 h) it was 8.4 µM. Also, in series [9], the solubility is above 49 mM.

As for `CCCN(CCC)CCNc1n[n+]([O-])c2cc3c(cc2[n+]1[O-])CCC3`, the “Ratio IC50” value was determined as 77 in series [1] and 91 in series [6]. Also, the Activity in series [2] came to 1.07 min⁻¹; in [4], 3941 µM; in [8], 31.8 µM·h. The IC50 in series [3] (Homo sapiens, HT-29, 4 h) is 2.5 µM; in series [5] (Homo sapiens, SiHa, 4 h) it was 0.7 µM. The same molecule registered a D in series [7] of 1.92e-06 cm²/s. Further, the solubility in series [9] amounted to 20 mM.

`[O-][n+]1nc(CCCN2CCOCC2)[n+]([O-])c2cc3c(cc21)CCO3`: the figures for the “Ratio IC50” value in series [1] and in series [6] were 25 and 43, respectively. Moreover, the Activity in series [2] stood at 0.31 min⁻¹; in [4], 986 µM; in series [8], 27.6 µM·h. Moreover, the IC50 in [3] (Homo sapiens, HT-29, 4 h) was 8.9 µM; in series [5] (Homo sapiens, SiHa, 4 h) it was 5.1 µM. Also, the solubility in series [9] is 51 mM.
